Columns and labels:
Hepatocyte [1] = test: Induction of change in Fam120A protein expression in C57BL/6J mouse primary hepatocytes at 400 uM incubated for 8 hrs by relative-quantitation label-free proteomics analysis relative to NVP; format: cell-based
Procedure, shortened: (§1)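 Fresh primary hepatocytes from male C57BL/6J mice aged 8–13 weeks, adhered overnight, then given fresh medium containing compound (400 μM), NVP (400 μM) or vehicle (0.2% DMSO) for 8 h. Lysate reduced (DTT) and alkylated (iodoacetamide), acetone-precipitated and digested with trypsin. Label-free Top10 nanoLC-MS with precursor ion area quantitation; unpaired t test P values, Cohen's d effect size.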

Hepatocyte [2] = test: Induction of change in Slc9a3r1 protein expression in C57BL/6J mouse primary hepatocytes at 400 uM incubated for 8 hrs by relative-quantitation label-free proteomics analysis relative to NVP; format: cell-based; procedure, shortened: as §1
Hepatocyte [3] = test: Induction of change in CARS2 protein expression in human primary hepatocytes at 10 uM incubated for 48 hrs by relative-quantitation label-free proteomics analysis relative to NVP; format: cell-based
Procedure, shortened: as §1, with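 “Cryoplateable pooled human” for “Fresh primary”, “(10 mixed-sex donors per pool; three pools),” for “from male C57BL/6J mice aged 8–13 weeks,”, “(10” for “(400”, “(0.1%” for “(0.2%”, “48” for “8”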

Hepatocyte [4] = test: Induction of change in MRPL23 protein expression in human primary hepatocytes at 10 uM incubated for 48 hrs by relative-quantitation label-free proteomics analysis relative to NVP; format: cell-based
Procedure, shortened: as §1, with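 “Cryoplateable pooled human” for “Fresh primary”, “(10 mixed-sex donors per pool; three pools),” for “from male C57BL/6J mice aged 8–13 weeks,”, “(10” for “(400”, “(0.1%” for “(0.2%”, “48” for “8”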

Cytochrome P450 [5] = test: Drug metabolism in human liver microsomes assessed as Cytochrome P450-mediated formation of 3-OHNVP formation at 5 to 400 uM in presence of NADPH regenerating reagents by uHPLC-MS/MS analysis; format: ADME
Procedure, shortened: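 Pooled human liver microsomes (2.5 mg/mL) with NADPH-regenerating system, substrate 5–400 μM, 30 min at 37 °C, 0.1% DMSO (0.2% at 400 μM); 2- and 3-OH metabolites by uHPLC-MS/MS Orbitrap; three replicates, mean ± SD.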

Hepatocyte [6] = test: Induction of change in FUBP3 protein expression in human primary hepatocytes at 10 uM incubated for 48 hrs by relative-quantitation label-free proteomics analysis relative to NVP; format: cell-based
Procedure, shortened: as §1, with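 “Cryoplateable pooled human” for “Fresh primary”, “(10 mixed-sex donors per pool; three pools),” for “from male C57BL/6J mice aged 8–13 weeks,”, “(10” for “(400”, “(0.1%” for “(0.2%”, “48” for “8”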

Hepatocyte [7] = test: Induction of change in Sirt5 protein expression in C57BL/6J mouse primary hepatocytes at 400 uM incubated for 8 hrs by relative-quantitation label-free proteomics analysis relative to NVP; format: cell-based; procedure, shortened: as §1
Hepatocyte [8] = test: Induction of change in EXOSC1 protein expression in human primary hepatocytes at 10 uM incubated for 48 hrs by relative-quantitation label-free proteomics analysis relative to NVP; format: cell-based
Procedure, shortened: as §1, with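 “Cryoplateable pooled human” for “Fresh primary”, “(10 mixed-sex donors per pool; three pools),” for “from male C57BL/6J mice aged 8–13 weeks,”, “(10” for “(400”, “(0.1%” for “(0.2%”, “48” for “8”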

Hepatocyte [9] = test: Induction of change in ALAD protein expression in human primary hepatocytes at 10 uM incubated for 48 hrs by relative-quantitation label-free proteomics analysis relative to NVP; format: cell-based
Procedure, shortened: as §1, with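 “Cryoplateable pooled human” for “Fresh primary”, “(10 mixed-sex donors per pool; three pools),” for “from male C57BL/6J mice aged 8–13 weeks,”, “(10” for “(400”, “(0.1%” for “(0.2%”, “48” for “8”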

Hepatocyte [10] = test: Induction of change in PLEKHA6 protein expression in human primary hepatocytes at 10 uM incubated for 48 hrs by relative-quantitation label-free proteomics analysis relative to NVP; format: cell-based
Procedure, shortened: as §1, with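 “Cryoplateable pooled human” for “Fresh primary”, “(10 mixed-sex donors per pool; three pools),” for “from male C57BL/6J mice aged 8–13 weeks,”, “(10” for “(400”, “(0.1%” for “(0.2%”, “48” for “8”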

Hepatocyte [11] = test: Induction of change in CYC1 protein expression in human primary hepatocytes at 10 uM incubated for 48 hrs by relative-quantitation label-free proteomics analysis relative to NVP; format: cell-based
Procedure, shortened: as §1, with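 “Cryoplateable pooled human” for “Fresh primary”, “(10 mixed-sex donors per pool; three pools),” for “from male C57BL/6J mice aged 8–13 weeks,”, “(10” for “(400”, “(0.1%” for “(0.2%”, “48” for “8”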

Cytochrome P450 2C8 = target: T1, Cytochrome P450 2C8 (Homo sapiens, UniProt P10632); test: Drug metabolism assessed as human CYP2C8-mediated formation of 12-OHNVP at 10 uM […] by uHPLC-MS analysis; format: ADME; conditions: recombinant enzyme
T1 sequence (P10632 whole entry): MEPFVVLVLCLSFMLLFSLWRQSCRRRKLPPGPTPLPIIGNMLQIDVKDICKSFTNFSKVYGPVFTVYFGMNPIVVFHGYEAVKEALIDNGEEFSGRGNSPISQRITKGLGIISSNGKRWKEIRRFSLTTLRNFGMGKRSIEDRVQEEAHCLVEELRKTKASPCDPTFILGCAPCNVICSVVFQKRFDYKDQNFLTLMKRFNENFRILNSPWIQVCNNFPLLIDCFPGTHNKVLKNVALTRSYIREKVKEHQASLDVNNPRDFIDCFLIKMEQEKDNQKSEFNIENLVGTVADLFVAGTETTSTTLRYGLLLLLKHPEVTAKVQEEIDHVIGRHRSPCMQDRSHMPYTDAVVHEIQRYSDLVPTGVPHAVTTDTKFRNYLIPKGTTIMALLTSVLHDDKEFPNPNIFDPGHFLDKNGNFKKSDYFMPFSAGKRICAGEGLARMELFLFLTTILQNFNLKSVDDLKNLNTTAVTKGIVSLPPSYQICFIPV
Procedure, shortened: (§2)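 Insect-cell microsomes with single cDNA-expressed human P450 (100 nM) in 0.1 M potassium phosphate; 10 μM substrate prewarmed 5 min at 37 °C with NADPH-regenerating system, reaction started by adding microsomes; 30 min at 37 °C, 0.1% DMSO. Stopped, dried, reconstituted in methanol; triple-quadrupole SRM (12-OH 283.1→223.0, 2-OH 283.1→160.9, 3-OH 283.1→241.9), peak height; three replicates, mean ± SD.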

Hepatocyte [12] = test: Induction of change in Slc22a28 protein expression in C57BL/6J mouse primary hepatocytes at 400 uM incubated for 8 hrs by relative-quantitation label-free proteomics analysis relative to NVP; format: cell-based; procedure, shortened: as §1
Cytochrome P450 [13] = test: Drug metabolism in human liver microsomes assessed as Cytochrome P450-mediated formation of 12-OHNVP by measuring Kcat/Km ratio in presence of NADPH regenerating reagents by uHPLC-MS/MS analysis
Procedure, shortened: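 Pooled human liver microsomes (2.5 mg/mL) in potassium phosphate; substrate (1–400 μM) prewarmed 5 min at 37 °C with NADPH-regenerating system, started with microsomes, 30 min at 37 °C. 12-OH product quantified by uHPLC-MS/MS Orbitrap against 12-OHNVP standard curve made in microsomes without NADPH. Kcat/Km taken as slope of linear rate vs substrate fit at nonsaturating 0–50 μM.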

Cytochrome P450 2C9 = Cytochrome P450 2C9 (Homo sapiens, UniProt P11712); test: Drug metabolism assessed as human CYP2C9-mediated formation of 12-OHNVP at 10 uM pre-incubated for 30 mins followed by addition of NADPH regenerating reagents by uHPLC-MS analysis; format: ADME; conditions: recombinant enzyme; procedure, shortened: as §2
Sequence of Cytochrome P450 2C9 (P11712 whole entry): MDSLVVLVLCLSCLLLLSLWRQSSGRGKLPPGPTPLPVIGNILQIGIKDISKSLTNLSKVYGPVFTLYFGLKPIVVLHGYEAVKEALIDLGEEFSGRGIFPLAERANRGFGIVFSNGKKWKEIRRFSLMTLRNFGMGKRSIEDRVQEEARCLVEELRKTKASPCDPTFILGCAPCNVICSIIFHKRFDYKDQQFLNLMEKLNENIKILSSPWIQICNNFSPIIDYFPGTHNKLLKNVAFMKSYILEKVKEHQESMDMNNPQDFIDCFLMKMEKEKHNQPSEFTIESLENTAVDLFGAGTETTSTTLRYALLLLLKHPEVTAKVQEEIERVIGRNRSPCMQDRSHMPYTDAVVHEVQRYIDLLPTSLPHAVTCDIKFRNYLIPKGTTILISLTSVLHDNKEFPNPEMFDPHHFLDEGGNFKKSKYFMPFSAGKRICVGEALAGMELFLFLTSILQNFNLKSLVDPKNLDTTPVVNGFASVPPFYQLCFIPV

Hepatocyte [14] = test: Induction of change in Rps27a protein expression in C57BL/6J mouse primary hepatocytes at 400 uM incubated for 8 hrs by relative-quantitation label-free proteomics analysis relative to NVP; format: cell-based; procedure, shortened: as §1

Structure (SMILES): [2H]C([2H])([2H])c1ccnc2c1NC(=O)c1cccnc1N2C1CC1
- fold change (FC) (Hepatocyte [1]): 2.06
- fold change (FC) (Hepatocyte [2]): 2.5
- fold change (FC) (Hepatocyte [3]): 1.85
- fold change (FC) (Hepatocyte [4]): 8.32
- Drug metabolism (Cytochrome P450 [5]): Metabolite_Detected
- fold change (FC) (Hepatocyte [6]): -1.47
- fold change (FC) (Hepatocyte [7]): 1.56
- fold change (FC) (Hepatocyte [8]): -2.73
- fold change (FC) (Hepatocyte [9]): -1.86
- fold change (FC) (Hepatocyte [10]): 1.59
- fold change (FC) (Hepatocyte [11]): -1.4
- Drug metabolism (Cytochrome P450 2C8): Metabolite_Detected
- fold change (FC) (Hepatocyte [12]): -1.66
- Kcat/Km (Cytochrome P450 [13]): 0.153 M⁻¹ s⁻¹
- Drug metabolism (Cytochrome P450 2C9): Metabolite_Detected
- fold change (FC) (Hepatocyte [14]): 3.03

From ChEMBL document CHEMBL4613248, “Twelfth-Position Deuteration of Nevirapine Reduces 12-Hydroxy-Nevirapine Formation and Nevirapine-Induced Hepatocyte Death” (J Med Chem, 2020)
